Results: ChEMBL document CHEMBL4513216, “Probing the Open Global Health Chemical Diversity Library for Multistage-Active Starting Points for Next-Generation Antimalarials” (ACS Infect Dis, 2020)

Assay: Toxicity liver stage against HepG2, at 10uM
Format: cell-based
Parameters: test concentration 10 uM, cell line HepG2-A16-CD81EGFP
Settings: human, HepG2-A16-CD81EGFP cells; read-out: INHIBITION
In short: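 Uninfected HepG2-A16-CD81EGFP cells, 3 × 10^3 per well, 1536-well, plated on prespotted compound at 10 μM final, parasite-free screening media added to match infected plates; puromycin 10 μM positive, DMSO 0.5% negative; run in parallel with 48 h PbLuc assay at 37 °C, 5% CO2; viability by CellTiter-Glo luminescence, normalized to controls.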

| Structure (SMILES) | cytotoxicity at 10 µM [%] |
| --- | --- |
| COc1cccc(CN2CC(O)CN(C(=O)C3CCC3)CC2=O)c1OC (centres undefined) | 4.43 |
| Cc1cccnc1NC(=O)C1(n2cnnn2)CCCCC1 | -2.43 |
| Cc1cc(NC(=O)Cn2ncc(SCC(N)=O)c(Cl)c2=O)ccc1Br | 15.3 |
| Cc1nnsc1C(=O)N1CC(c2nc3ccccc3[nH]2)C1 | 4.17 |
| Cc1nnsc1C(=O)NCc1nn(C2CCCC2)c2c1CCCC2 | -0.543 |
| O=C(c1nc2c(s1)CCCN2C(=O)C1CC1)N1CCOCC1 | 4.96 |
| c1cnc(N2CCO[C@H]3[C@H](OCCN4CCOCC4)CC[C@@H]32)nc1 | -10.2 |
| CC(C)CNC(=O)N1CCC2(CCCO2)C1 (centres undefined) | 12.9 |
| CN1CCCN(C(=O)c2cc3c(s2)CCN3C(=O)c2ccccc2)CC1 | 1.05 |
| Cc1c(C)n(Cc2ccccn2)c2nc3c(c(N)c12)CCCCCC3 | 9.15 |
| Cc1nn(C)c2c(=O)n(C)c(NCC3CCCO3)nc12 (centres undefined) | 0.186 |
| CCN1CCN(S(=O)(=O)c2cc(C)c(Cl)cc2C)CC1 | -3.89 |
| COC(=O)C1CCN(C(=O)c2nnc3ccc(C)cc3n2)CC1 | 11.7 |
| Oc1ccc(Cl)cc1CNCc1ccccc1Cl | -0.0124 |
| O=C(c1cnn2c(-c3ccco3)ccnc12)N1CCCCCC1 | 14.4 |
| CNc1nc(C)c(C(=O)N2CCCCC2CN2CCCCCC2)s1 (centres undefined) | -2.5 |
| NC(=O)C1(Cc2ccccc2-c2ccccc2)CCCN(CC2CC2)C1 (centres undefined) | 1.67 |
| COCC(=O)Nc1ccc(Oc2ccsc2C(=O)O)cc1 | 8.12 |
| CCc1nc(Cn2nc(COC)oc2=O)cs1 | -43.4 |
| Cc1cc(NC(=O)NCc2nncn2C)ccc1OC(C)C | 6.23 |
| CN(CC(=O)NS(=O)(=O)c1ccc(F)cc1)Cc1ccccc1 | 14.3 |
| CNS(=O)(=O)c1ccc(CNC(=O)N2CCOC(C)C2)cc1 (centres undefined) | 9.15 |

| Structure (SMILES) | cytotoxicity at 10 µM [%] |
| --- | --- |
| Cc1nc(CNC(=O)N2CCN(c3ccc(Cl)cn3)CC2)no1 | -13.1 |
| O=C(Cc1ccon1)N1CCN(c2ccc(F)cc2Cl)CC1 | 1.02 |
| CC(C)Cc1noc(CN(C)C2CCCC2)n1 | 0.274 |
| COc1cccc(CC(=O)N2CCC(O)(C(F)(F)F)C2)c1 (centres undefined) | 1.16 |
| Cc1cccc(CCC(=O)NCC2CCCN2c2cccnn2)c1 (centres undefined) | -3.96 |
| Cc1cc(C(N)=O)ccc1NC(=O)c1nc(N2CCCCC2)ncc1Cl | -13.9 |
| CCN1CCC(CNCc2cc(C)ccc2OC)C1 (centres undefined) | 17.4 |
| CCN(C1CCN(C(=O)c2cccc(Cl)c2)CC1)S(C)(=O)=O | 0.209 |
| CCc1ccsc1C(=O)N1CCCC(c2noc(C)n2)C1 (centres undefined) | 3.77 |
| Cn1cc(CC2CCN(C(=O)NCCCc3ccc(O)cc3)C2)cn1 (centres undefined) | 0.557 |
| Cc1noc(COCC(=O)N2CCCC(c3nccs3)C2)n1 (centres undefined) | 0.172 |
| CCOc1cccc(COC(=O)c2cc(Cl)ccn2)n1 | -2.52 |
| CN(C)c1ncncc1NC(=O)Cc1c[nH]c2ccc(F)cc12 | -9.74 |
| Cc1ccc(S(=O)(=O)NCc2cnn(C)c2)c(F)c1 | -13 |
| COCCOCC(=O)NC(C#N)c1cc(Cl)cc(Cl)c1 (centres undefined) | 8.31 |
| CC(NC(=O)c1cccs1)C(=O)NS(=O)(=O)c1cccc(C#N)c1 (centres undefined) | -7.23 |
| CC(=O)Nc1nc(C(=O)NCCOc2ccc(C)cc2)cs1 | 5.35 |
| CCC(O)CN1CCN(C(=O)c2csc(COC)n2)CC1 (centres undefined) | 7.72 |
| CC(=O)NCCNC(=O)c1cc(C)ccc1SC1CCCC1 | -41.5 |
| c1ccc(CC2(CNCc3ncc[nH]3)CCC2)cc1 | 0.458 |
| Cc1ccc(OCCCNC(=O)CN(C)c2ccc(C#N)cn2)cc1 | 4.01 |
| Cc1ccc(C2COCCN2C(=O)c2ccc(CN(C)C)cc2)o1 (centres undefined) | 0.692 |

| Structure (SMILES) | cytotoxicity at 10 µM [%] |
| --- | --- |
| Cc1nc(CN2CCN(C)C(=O)C23CCN(CC2CCCC2)CC3)cs1 | 11 |
| Cc1ccc2c(n1)N(C)CCN(Cc1cnn(C)c1)C2 | 3.04 |
| c1cncc(CN2CCCC3(COCCN(c4nccs4)C3)C2)c1 (centres undefined) | -80.4 |
| Cc1nc(NCC2CC2)nc2c1COCC21CCN(C(=O)C(C)(C)C)C1 (centres undefined) | -77.8 |
| CCC1=N[C@@]2(CC[C@@H]3CN(C(=O)NCc4ccccc4)C[C@@H]32)C(=O)N1 | -10.3 |
| CN1CC(c2ccccc2)CC2(CCN(C(=O)c3ccccc3)CC2)C1 (centres undefined) | -0.0342 |
| Cc1nc(C(C)C)ncc1C(=O)N1CCc2c(nc(N(C)C)[nH]c2=O)C1 | 14.3 |
| COC(C)(C)C(=O)N[C@H]1CN(c2nccnc2N(C)C)C[C@@H]1C(C)C | 4.24 |
| CCCOC1CCCN(c2ncnc3c2CCN(C(=O)C2CC2)C3)C1 (centres undefined) | 4.84 |
| O=C(NCc1ccc(Cl)s1)c1cc(CN2CCCC(O)C2)on1 (centres undefined) | -52.3 |
| Cc1n[nH]c(C)c1CC(=O)N1CCC2(CC1)CN(C)CCN2C | 1.73 |
| O=c1cc(-c2cc(O)cc(CCC3CCCCN3)c2)cc[nH]1 (centres undefined) | 0.749 |
| O=C(CN1CCCC1c1nc2cc(F)ccc2[nH]1)NCc1ccccn1 (centres undefined) | -0.748 |
| CCCc1cncnc1N1CCC(NCCc2ccc(O)cc2)CC1 | 2.47 |
| CN1CCCC(CCC(=O)N2CCc3c(nc(CC4CC4)[nH]c3=O)C2)C1 (centres undefined) | -8.61 |
| CNS(=O)(=O)c1ccc(CN2CCN(Cc3ncccc3C)CC2)cc1 | 8.41 |
| CNS(=O)(=O)c1ccc(CN2CCN3CCNC(=O)C3C2)cc1 (centres undefined) | -6.22 |
| CC(CCc1ncnn1Cc1cccc(Cl)c1)N1CCCC1 (centres undefined) | -3.03 |
| CCc1nccn1CCC(=O)N1CC(=O)N(c2ccccc2C)CC1C (centres undefined) | -15 |
| CCCS(=O)(=O)N1CCC2(CCC(=O)N(Cc3ccccc3)C2)CC1 | 11.2 |
| CCC[C@H]1CN(CCS(C)(=O)=O)C[C@@H]1NC(=O)c1cc(CC)on1 | -2.42 |
| CC(C)c1cc(C2CCN(Cc3cc(F)cc(F)c3)CC2)[nH]n1 | -7.46 |

| Structure (SMILES) | cytotoxicity at 10 µM [%] |
| --- | --- |
| Cc1cc2ncn(C[C@]3(O)CCCN4CCCC[C@@H]43)c2cc1C | -2.42 |
| CCC(=O)N1CCCC1C(=O)N1CCC(Cc2ccc(F)cc2)CC1 (centres undefined) | -0.0726 |
| CCN1CCC(N[C@@H]2CC[C@@H]2NC(=O)Cc2csc(C)n2)CC1 | 1.82 |
| Cc1ccsc1CNc1ccccc1C(=O)N1CCNC(=O)C1 | -1.68 |
| Cc1nn(C)c2nc(N3CCCC3c3nccs3)sc12 (centres undefined) | -2.87 |
| CCN1CCC(CC(=O)N2CCCCC2CCn2cccn2)CC1 (centres undefined) | -5.02 |
| Cn1ncc2c(N[C@H]3CCCC[C@@H]3O)nc(C(C)(C)C)nc21 | -21.5 |
| CSCC(=O)N[C@H]1CC[C@H](Nc2nccc(-c3cccnc3)n2)C1 | 9.87 |
| CC(C)CN1C(=O)CC[C@H]2CN(C(=O)c3ncc[nH]3)CC[C@H]21 | 5.09 |
| CCN(CC)S(=O)(=O)c1csc(C(=O)N2CCC(C(N)=O)CC2)c1 | -43.9 |
| Cc1ccc(-c2cc(C(=O)NCCC3=CCCCC3)[nH]n2)o1 | -55.1 |
| c1cncc(CCc2nc(C3CC3)nn2-c2ccc3c(c2)OCCO3)c1 | -0.833 |
| COc1ccc(C(=O)N2CCC(Oc3ccccc3)(C(=O)O)CC2)o1 | 11.6 |
| O=C(c1ccc[nH]1)N1CCN(CC2CCOc3ccccc3C2)CC1 (centres undefined) | 4.03 |
| Cc1cc(C[S+]([O-])CC(=O)NCc2cccc(Cl)c2)no1 (centres undefined) | -1.56 |
| CCc1nnc2n1CCN(C(=O)CN(CC)CC)C2 | -3.14 |
| COC(=O)CCNC(=O)c1nnn(-c2ccc(C)cc2)c1C1CC1 | -0.121 |
| Cc1nnc(N2CCOC(CN(C)C)C2)c(C#N)c1C (centres undefined) | -9.95 |
| Cc1nc(C)n(CC2CN(CCCOc3ccccc3)CCO2)n1 (centres undefined) | -0.924 |
| CCN(Cc1cccc(C)c1)Cn1nc(C)c2c(C)onc2c1=O | -1.03 |
| Cc1ccc(-c2nc(CN3CCOC(Cn4cccn4)C3)co2)cc1 (centres undefined) | -5.3 |
| O=C(Cc1ccc2c(c1)CCO2)N1CCCC1c1noc(C2CC2)n1 (centres undefined) | -7.71 |

| Structure (SMILES) | cytotoxicity at 10 µM [%] |
| --- | --- |
| CCCc1n[nH]c(C2CN(Cc3nnc(C4CC4)n3C)CCO2)n1 (centres undefined) | -2.36 |
| CN(C)c1ccc(CNc2cncc(-n3cccn3)n2)cc1 | -7.31 |
| Cc1nn(C)c(C)c1C1CCCN1Cc1nc(-c2ccco2)no1 (centres undefined) | -3.17 |
| O=C(NCCc1cccnc1)N1CCCC1c1ccsc1 (centres undefined) | -6.82 |
| Cc1cc(CN(C)C(=O)NC2CCN(Cc3ccccc3)C2)no1 (centres undefined) | -0.421 |
| Cc1nc(CN(C)C2CCN(Cc3ccno3)C2)no1 (centres undefined) | 2.07 |
| Cc1cnc(CNC(=O)[C@@]23CCO[C@@H]2CCNC3)cn1 | -108 |
| O=C(NC1CC1)[C@@H]1C[C@@H]2CCN(Cc3ccoc3)C[C@@H]2O1 | -103 |
| O=C([C@@H]1C[C@@H]2CCN(CCc3ccccc3)C[C@H]2O1)N1CCCC1 | 0.307 |
| COc1cccc(-c2noc(C3CCN(Cc4cccs4)C3)n2)c1 (centres undefined) | -0.192 |
| O=C(NC1CCC1)[C@@H]1C[C@@H]2CCN(Cc3cccs3)C[C@@H]2O1 | 5.38 |
| CO[C@H]1CCN(c2ncc(F)cn2)[C@@H]2CN(Cc3ccco3)C[C@H]12 | 13.5 |
| Cc1cnc(N2CCC3(CC2)CC(N(C)Cc2ccncc2)C3)nc1 | 8.73 |
| COCCN1CCC2(CCCN(C(=O)c3cncn3C)C2)CC1 | -1.4 |
| O=C(c1ccccc1)N1CCC[C@]2(C[C@@H](OCc3ccccn3)CO2)C1 | -67.5 |
| O=C(c1cscn1)N1CC[C@@H]2[C@@H]1CCN2CC1CCOC1 (some centres undefined) | -2.36 |
| COCCN1CCCC12CCN(Cc1cncn1C)CC2 | 8.52 |
| CCOc1ccccc1CN1CCc2nc3ccsc3c(=O)n2CC1 | -5.81 |
| CN1CCC2(CC1)C(=O)N(C)c1ccc(F)cc12 | -115 |
| CCCN1C[C@@H]2CC[C@H]1CN(Cc1ccc(-n3cccn3)cc1)C2 | 5.05 |
| CC(C)=CCN1C(=O)[C@@H]2CC[C@H]1CN(c1ncccc1C(N)=O)C2 | 6.13 |
